One block for each substance: values may come before it.
How the values were obtained:
insulin receptor = insulin receptor (Mus musculus, UniProt P15208); assay: Cell-based insulin receptor activation assay; conditions: C2C12 cells, phospho-AKT (Ser473) HTRF; relative to native insulin = 100%
healthy C57BL/6 mice = assay: Hypoglycemia effect in fasted healthy mice; type: in vivo; conditions: for number of mice died from hypoglycemia / dose at which mice started to suffer from notable hypoglycemia: n = 6
Outline: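 Tail-vein glucose was read by glucose meter at 30 min and 1–6 h. Hypoglycaemic effect was the area above the glycaemic curve and below 3.3 mmol/L. Survival was recorded at 10 U/kg. One-way ANOVA with Tukey test.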

[1] = test system: STZ-induced diabetic mice; assay: Glycemic control in STZ-induced type 1 diabetic mice with IPGTT; type: in vivo; conditions: s.c.; for number of mice experiencing hypoglycemia within 4 h post-injection / time for blood glucose to drop to the normoglycemic range: n = 6; for time for blood glucose to drop to the normoglycemic range: fasted STZ diabetic mice; for response to the first glucose challenge (IPGTT): glucose 2 g/kg i.p. at 4.5 h
Pharmacokinetics = type: in vivo, mice; conditions: n = 5; for delay of time to peak concentration: compared with insulin
[2] = Absorption and urine excretion of Cy7-labeled samples; type: in vivo, mice; conditions: s.c., n = 3; for time at which fluorescence at the injected site was undetectable: live imaging
In vitro stability = type: physicochemical; conditions: 1 mg/mL in PBS pH 7.4, 37 °C, 100 rpm, 80 h
Dynamic light scattering = type: physicochemical; conditions: DLS in PBS, average of three measurements
diabetic mice = assay: Long-term efficacy in diabetic mice; type: in vivo; conditions: for kidney Masson staining, amount of collagen fiber / kidney PAS staining: Day 14; for kidney H&E pathological features: Day 14, insulin 1 mg/kg, di-PEGylated insulin 3 mg/kg
Outline: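 Diabetes was induced in C57BL/6 mice with STZ 50 mg/kg i.p. in 0.1 mol/L citrate pH 4.5 on 5 consecutive days; only mice with fasting glucose >16.7 mmol/L at 2 weeks were used. […] Serum glycated protein, CREA and BUN were measured by kit on Days 7 and 14. Day-14 kidneys were stained with H&E, PAS and Masson (200×). Dunnett-corrected ANOVA.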

healthy C57 mice = assay: Biosafety in healthy mice; type: in vivo; conditions: 2 weeks daily; for blood cell counts: n = 5 or 6
Outline: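 Body weight was recorded every 2 days. After two weeks, blood was collected and blood cell counts were run on an automated veterinary haematology analyser.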

[3] = diabetic mice, Iso-insulin ELISA

Sequence of insulin receptor (P15208 28-748 limits assumed): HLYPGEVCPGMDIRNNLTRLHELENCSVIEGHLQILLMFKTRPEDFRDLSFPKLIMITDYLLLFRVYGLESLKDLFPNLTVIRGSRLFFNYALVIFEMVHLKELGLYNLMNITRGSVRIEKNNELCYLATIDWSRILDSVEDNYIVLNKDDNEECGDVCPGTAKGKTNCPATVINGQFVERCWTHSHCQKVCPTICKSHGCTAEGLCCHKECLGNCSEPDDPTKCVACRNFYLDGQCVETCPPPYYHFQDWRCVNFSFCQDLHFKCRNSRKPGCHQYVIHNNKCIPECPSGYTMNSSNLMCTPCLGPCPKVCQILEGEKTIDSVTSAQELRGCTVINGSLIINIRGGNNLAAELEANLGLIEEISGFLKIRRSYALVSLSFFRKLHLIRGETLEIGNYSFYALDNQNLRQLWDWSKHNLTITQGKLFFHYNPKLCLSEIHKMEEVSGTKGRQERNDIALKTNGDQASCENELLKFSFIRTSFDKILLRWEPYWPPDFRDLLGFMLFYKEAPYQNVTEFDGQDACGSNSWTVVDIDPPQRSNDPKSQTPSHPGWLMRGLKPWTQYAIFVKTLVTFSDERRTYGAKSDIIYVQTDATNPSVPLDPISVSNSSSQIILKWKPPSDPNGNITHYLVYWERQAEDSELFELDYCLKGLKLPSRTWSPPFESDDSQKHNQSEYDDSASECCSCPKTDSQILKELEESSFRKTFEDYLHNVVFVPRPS
Sequence of insulin receptor (P15208 753-1372 partner limits assumed): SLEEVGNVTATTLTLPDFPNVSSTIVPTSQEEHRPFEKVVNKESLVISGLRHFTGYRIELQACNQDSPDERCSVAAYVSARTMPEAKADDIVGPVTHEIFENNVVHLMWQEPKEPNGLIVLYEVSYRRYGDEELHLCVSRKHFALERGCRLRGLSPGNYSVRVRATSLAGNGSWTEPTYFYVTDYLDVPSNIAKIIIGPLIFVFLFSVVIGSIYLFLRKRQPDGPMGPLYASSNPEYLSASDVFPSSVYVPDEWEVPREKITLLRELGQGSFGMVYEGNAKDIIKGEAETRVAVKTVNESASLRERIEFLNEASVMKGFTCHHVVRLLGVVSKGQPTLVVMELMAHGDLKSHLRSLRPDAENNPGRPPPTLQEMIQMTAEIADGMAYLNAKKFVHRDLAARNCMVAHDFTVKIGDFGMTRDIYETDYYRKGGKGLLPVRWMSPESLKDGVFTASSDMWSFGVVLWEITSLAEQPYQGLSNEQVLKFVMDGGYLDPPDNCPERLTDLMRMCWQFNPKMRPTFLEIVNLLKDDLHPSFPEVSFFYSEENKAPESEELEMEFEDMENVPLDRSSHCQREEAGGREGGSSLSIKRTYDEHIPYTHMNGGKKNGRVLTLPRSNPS

Emax (insulin receptor): 63.5%
Substance: di-PEGylated insulin: insulin conjugated with two PEG chains (MW 5000) at Lys B29 and Gly A1
hypoglycemia in healthy mice (healthy C57BL/6 mice; s.c., 10 U/kg, fasted healthy mice, n = 6, threshold 3.3 mmol/L): didn't suffer from hypoglycemia
number of mice experiencing hypoglycemia within 4 h post-injection ([1]; 5 U/kg, STZ diabetic mice): no mice
duration of blood glucose management after a single dose ([1]; 15 U/kg, STZ diabetic mice, three IPGTT 2 g/kg): over 13 h
time at which serum concentration was still detected (Pharmacokinetics; [3]): 12 h
delay of time to peak concentration (Pharmacokinetics; [3]): approximately 1 h
time at which urine fluorescence signals could still be detected ([2]; Cy7 0.1 mg/kg): 12 h
time at which fluorescence at the injected site was undetectable [2]: 4 h
change in transmittance after the assay (In vitro stability): less than 2%
hydrodynamic size (Dynamic light scattering): 8.3 ± 1.1 nm
glycated serum protein (GSP) level (diabetic mice; 2-week treatment, 3 mg/kg daily, n = 6): markedly reduced
kidney Masson staining, amount of collagen fiber (diabetic mice): decreased
kidney PAS staining (diabetic mice): preserved glomerular basement membrane
kidney H&E pathological features (diabetic mice): somewhat attenuated
blood cell counts (healthy C57 mice): no noticeable change

Substance: insulin: Recombinant human insulin (26 U/mg) from Tonghua Dongbao Pharmaceutical [reference compound]
Emax (insulin receptor): 100%
number of mice died from hypoglycemia (healthy C57BL/6 mice; s.c., 10 U/kg, healthy mice): 4
dose at which mice started to suffer from notable hypoglycemia (healthy C57BL/6 mice; s.c., fasted healthy mice): 2 U/kg
number of mice experiencing hypoglycemia within 4 h post-injection ([1]; 5 U/kg, STZ diabetic mice): 5
time for blood glucose to drop to the normoglycemic range ([1]; 5 U/kg): ≤ 30 min
response to the first glucose challenge (IPGTT) ([1]; 5 U/kg): didn't show any efficacy in lowering blood glucose
time at which serum concentration was essentially undetectable (Pharmacokinetics; healthy mice, insulin ELISA): 4 h
fluorescence retention rate at the injected site ([2]; 4 h post-injection): 50%
time of maximum urine fluorescence signal ([2]; Cy7 0.1 mg/kg, IVIS imaging of urine): 2 h
time at which urine fluorescence was close to the background value ([2]; Cy7 0.1 mg/kg): 4 h
hydrodynamic size (Dynamic light scattering): 4.1 ± 0.2 nm
kidney Masson staining, amount of collagen fiber (diabetic mice): decreased
kidney PAS staining (diabetic mice): thicker glomerular basement membrane and incomplete brush border
kidney H&E pathological features (diabetic mice): somewhat attenuated
inflammatory cell infiltration in the skin at the injection site (healthy C57 mice; H&E): No significant inflammatory cell infiltration
blood cell counts (healthy C57 mice): no noticeable change

Substance: mono-PEGylated insulin: insulin conjugated with one PEG chain (MW 5000) at Lys B29
Emax (insulin receptor): 95.7%
increase in maximum tolerated dose (healthy C57BL/6 mice; healthy mice, from area under the hypoglycemia line, 10 U/kg vs 1 U/kg insulin): didn't show a significant improvement
number of mice died from hypoglycemia (healthy C57BL/6 mice; s.c., 10 U/kg, healthy mice): 5
dose at which mice started to suffer from notable hypoglycemia (healthy C57BL/6 mice; s.c., fasted healthy mice): 2 U/kg
number of mice experiencing hypoglycemia within 4 h post-injection ([1]; 5 U/kg, STZ diabetic mice): 4
time for blood glucose to drop to the normoglycemic range ([1]; 5 U/kg): ≤ 30 min
response to the following two additional IPGTTs ([1]; 5 U/kg, glucose 2 g/kg i.p. at 7.5 and 10.5 h): didn't exhibit glucose-lowering effects
response to the first glucose challenge (IPGTT) ([1]; 5 U/kg): moderate efficacy but failed to lower blood glucose to normoglycemic levels
delay of time to peak concentration (Pharmacokinetics; [3]): approximately 1 h
time at which fluorescence at the injected site was undetectable [2]: 4 h

From PMC11143505 (Acta Pharmaceutica Sinica. B, 2024)
